An excerpt weighted towards active compounds, which were near 2.2% of everything screened.
FID counter – compounds displacing fluorescent DNA intercalator, primary screen, artefact control for HCV NS3 helicase inhibitor project, biochemical, FID fluorescence. DNA fluorescent intercalator displacement. inhibition, % at 7.9 µM. 290,000 tested, 0.17% active; in the data active = inhibition above about 37%;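 note: higher means more ethidium bromide displaced from hairpin DNA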
DAGLB inh – DAGLB lipase inhibitors, primary screen, biochemical, fluorescence, HTS; inhibition, % at 5.17 µM; Diacylglycerol lipase-beta (Homo sapiens), Q8NCG7; 340,000 tested, 0.059% active; AID 504411, 2011; HEK293T DAGLB membrane lysate, EnzChek fluorogenic substrate; in the data active = inhibition above about 34%
Target sequence (Q8NCG7 whole entry, looked up): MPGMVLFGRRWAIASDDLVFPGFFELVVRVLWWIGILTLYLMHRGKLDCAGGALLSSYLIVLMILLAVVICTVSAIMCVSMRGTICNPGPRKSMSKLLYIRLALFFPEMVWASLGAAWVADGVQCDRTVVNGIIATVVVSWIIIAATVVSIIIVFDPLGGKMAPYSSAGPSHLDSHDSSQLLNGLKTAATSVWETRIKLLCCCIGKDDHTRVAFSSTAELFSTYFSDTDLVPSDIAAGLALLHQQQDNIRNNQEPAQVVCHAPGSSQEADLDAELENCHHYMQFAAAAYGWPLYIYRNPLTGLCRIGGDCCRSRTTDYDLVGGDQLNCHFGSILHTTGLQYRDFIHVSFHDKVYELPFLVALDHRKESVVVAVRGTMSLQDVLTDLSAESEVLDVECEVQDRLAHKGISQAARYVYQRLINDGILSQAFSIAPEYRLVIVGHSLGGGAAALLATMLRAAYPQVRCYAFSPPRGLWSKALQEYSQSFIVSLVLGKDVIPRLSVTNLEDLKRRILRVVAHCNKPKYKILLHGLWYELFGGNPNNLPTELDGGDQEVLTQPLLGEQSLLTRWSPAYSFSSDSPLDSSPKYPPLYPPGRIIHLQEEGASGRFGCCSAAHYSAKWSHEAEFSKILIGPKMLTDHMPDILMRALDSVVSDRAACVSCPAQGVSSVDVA
HCV NS3 hel inh – inhibitors of HCV NS3 helicase, primary screen, biochemical, Cy5 molecular beacon fluorescence. Hepatitis C virus NS3 helicase. NS3 helicase DNA unwinding. inhibition, % at 10.9 µM. 290,000 tested, 0.56% active. AID 1800, 2009;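 active = inhibition above the mean of all tested compounds plus 3 SD, set per campaign, cut at about 35% in these data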
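Control set: DMSO versus 110 µM thioflavine S; Material: NS3 helicase fragment of HCV; Measured by: Cy5 fluorescence at 0 and 60 min, beacon hairpin quenching; Read-out basis: percent inhibition from t60/t0 fluorescence ratio; Times: reaction time 60 min, 25 °C; Repeats: single replicate; Compound dosing: single dose, 10.9 µM nominal final, DMSO 0.8% final.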
core dimer inh – inhibitors of HCV core protein dimerization, primary screen, biochemical, TR-FRET, high-throughput; AID 1899, 2009; TR-FRET GST/Flag-core106 dimerization, 1536-well; 300,000 tested, 0.33% active; inhibition, % at 5 µM;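 active = inhibition above the mean of all tested compounds plus 3 SD, set per screening campaign, cut at about 45% in these data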
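Assay system: tagged HCV core106 pair (GST and Flag); medium: KF-containing HEPES buffer, pH 7.45, DTT, CHAPS, BSA; also added: Eu donor and XL665 acceptor anti-tag antibodies; dosing: 5 µM single dose; timing: compound-protein-antibody incubation 4 h at 22.5 °C; signal: TR-FRET 671 and 617 nm emission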
GRK2 inh – compounds blocking aptamer binding on GRK2 – biochemical, human GRK2, bead flow cytometry, HTS, primary screen | FAM-aptamer displacement from GRK2 | Beta-adrenergic receptor kinase 1 (Homo sapiens), P25098 | inhibition of aptamer binding, % at 10 µM | AID 488847, 2010 | 330,000 tested, 0.59% active;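 active = inhibition of aptamer binding above 40%, roughly 3 SD of noise, on plates passing a quality check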;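 note: median bead fluorescence of bound FAM aptamer so fluorescent compounds give negative values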
GPR7 antagonist – GPR7 receptor antagonists, primary screen, cell-based, fluorescence, single concentration | GPR7-expressing cells, fluorescence antagonist assay | inhibition, % at 4.4 µM | 290,000 tested, 1.1% active | AID 1861, 2009; in the data active = inhibition above about 16%, passing the limit was not always enough;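 note: cells stimulated with the agonist NPW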
Numbers stand for hits.

Screening COc1ccc(CCn2c(-c3ccco3)nc3nc4ccccc4nc32)cc1 returned FID counter inactive, DAGLB inh inactive, HCV NS3 hel inh inactive, core dimer inh 56, GRK2 inh inactive and GPR7 antagonist inactive.
C[C@@H]1CCCCO[C@@H](CN(C)C(=O)c2ccncc2)[C@@H](C)CN([C@H](C)CO)C(=O)c2cc(NC(=O)Cc3ccccc3)ccc2O1 was read as DAGLB inh inactive.
CC(=O)c1ccc(OCC(=O)Nc2ccccc2N2CCCC2)cc1 was read as FID counter inactive, DAGLB inh inactive, HCV NS3 hel inh inactive, core dimer inh inactive, GRK2 inh inactive and GPR7 antagonist inactive.
Screening CC1CN(C(=O)CCC(=O)NCCCN2C(C)CCCC2C)c2ccccc2O1 (stereo unspecified) returned FID counter inactive, DAGLB inh inactive, HCV NS3 hel inh inactive, core dimer inh inactive, GRK2 inh inactive and GPR7 antagonist inactive.
`Cc1ccc(C(=O)N/C(=C\c2ccc(-c3cccc([N+](=O)[O-])c3)o2)C(=O)NCCCN2CCOCC2)cc1` gave FID counter 44, DAGLB inh inactive, HCV NS3 hel inh inactive, core dimer inh inactive, GRK2 inh inactive and GPR7 antagonist inactive.
COc1ccc(OC)c(Nc2nc(NCCO)c3ccccc3n2)c1 was read as FID counter 37.7, DAGLB inh inactive, HCV NS3 hel inh inactive, core dimer inh inactive, GRK2 inh inactive and GPR7 antagonist inactive.
Screening CC(C)=CCC/C(C)=C/CCC(C)NCCN1CCNCC1 (stereo unspecified) returned FID counter inactive, HCV NS3 hel inh inactive, core dimer inh inactive, GRK2 inh inactive and GPR7 antagonist 24.
Screening COc1ccc(C2c3[nH]c4ccccc4c3CCN2Cc2cccn2-c2ncccn2)cc1C (stereo unspecified) returned FID counter inactive, DAGLB inh inactive, HCV NS3 hel inh inactive, core dimer inh inactive, GRK2 inh inactive and GPR7 antagonist 29.8.
For Cc1cc(C)n2c(=O)c3ccc(Cl)cc3nc2c1C#N the results were FID counter inactive, DAGLB inh inactive, HCV NS3 hel inh inactive, core dimer inh 51.9, GRK2 inh inactive and GPR7 antagonist inactive.
Screening Cc1cc(C)n2c(SC/C(O)=C(\C#N)c3nc4ccccc4[nH]3)nnc2n1 returned FID counter inactive, DAGLB inh inactive, HCV NS3 hel inh inactive, core dimer inh 75, GRK2 inh inactive and GPR7 antagonist inactive.
Screening O=C(C[C@H]1C[C@H](C(=O)N2CCOCC2)[C@@]2(CCC3CCCC3)c3[nH]c4cc(-c5ccco5)ccc4c3CCN2C1=O)NCc1ccco1 returned DAGLB inh inactive and GRK2 inh inactive.
COc1ccccc1NC(=O)c1c(NC(=O)c2ccco2)sc2c1CCC2 was read as FID counter inactive, DAGLB inh inactive, HCV NS3 hel inh inactive, core dimer inh inactive, GRK2 inh inactive and GPR7 antagonist inactive.
Screening O=C(N/N=C/c1ccccn1)c1sc2ccccc2c1Cl returned FID counter inactive, DAGLB inh inactive, HCV NS3 hel inh inactive, core dimer inh inactive and GPR7 antagonist 19.
CCCCCN(C(=O)CCC(=O)OCc1ccccc1F)c1c(N)n(CCCC)c(=O)[nH]c1=O was read as DAGLB inh inactive, core dimer inh inactive and GRK2 inh inactive.
`CN(CC(=O)O/N=C(\N)c1ccccn1)S(=O)(=O)c1ccc(Br)cc1` gave FID counter inactive, DAGLB inh inactive, HCV NS3 hel inh inactive, core dimer inh inactive, GRK2 inh inactive and GPR7 antagonist inactive.
Screening COc1ccccc1C(=O)Nc1sc2c(c1C(=O)NCc1ccco1)CCCC2 returned FID counter inactive, DAGLB inh inactive, HCV NS3 hel inh inactive, core dimer inh 53, GRK2 inh inactive and GPR7 antagonist inactive.
CN=C1NN=C(c2cc(C)n(-c3ccc(Cl)cc3)c2C)CS1 was read as FID counter inactive, DAGLB inh inactive, HCV NS3 hel inh inactive, core dimer inh 64.8, GRK2 inh inactive and GPR7 antagonist inactive.
For CCN(CC)CCCNc1nc(-c2ccccc2)nc2ccccc12 the results were FID counter 56.6, DAGLB inh inactive, HCV NS3 hel inh inactive, core dimer inh inactive, GRK2 inh inactive and GPR7 antagonist inactive.
CC1(C)C(/C=C/C=C/C=C/C=C2\N(CCCCS(=O)(=O)O)c3ccc4ccccc4c3C2(C)C)=[N+](CCCCS(=O)(=O)[O-])c2ccc3ccccc3c21 was read as DAGLB inh inactive, core dimer inh 69 and GRK2 inh inactive.
`CC(=O)N1/C(=C/c2ccc(N(C)C)cc2)C(=O)c2ccccc21` gave FID counter inactive, DAGLB inh inactive, HCV NS3 hel inh inactive and GPR7 antagonist 28.
Cc1ccc2c(N)c(C(=O)N(c3ccccc3)c3ccccc3)sc2n1 was read as FID counter inactive, DAGLB inh inactive, HCV NS3 hel inh inactive, core dimer inh inactive, GRK2 inh inactive and GPR7 antagonist inactive.
For O=C1/C(=C\c2ccco2)SC(=S)N1c1ccccc1 the results were FID counter inactive, DAGLB inh inactive, HCV NS3 hel inh 37, core dimer inh inactive, GRK2 inh inactive and GPR7 antagonist inactive.
CC(C)c1ccc(NC(=O)Nc2cc3sccc3n2C)cc1 was read as FID counter inactive, DAGLB inh inactive, HCV NS3 hel inh inactive, core dimer inh 47, GRK2 inh inactive and GPR7 antagonist inactive.
For CCN(CC)CCNc1nc2nonc2nc1NCCN(CC)CC the results were FID counter inactive, DAGLB inh inactive, HCV NS3 hel inh inactive, core dimer inh inactive, GRK2 inh inactive and GPR7 antagonist inactive.
For O=C(c1ccc(S(=O)(=O)N2CCCCCC2)cc1)N1CCN(c2ccccc2F)CC1 the results were FID counter inactive, DAGLB inh inactive, HCV NS3 hel inh inactive, core dimer inh inactive, GRK2 inh inactive and GPR7 antagonist inactive.
`CCCOc1ccc2cc(C(=O)NCc3ccccc3)c(=O)oc2c1` gave FID counter inactive, DAGLB inh inactive, HCV NS3 hel inh inactive, core dimer inh 58, GRK2 inh inactive and GPR7 antagonist inactive.
For COc1ccc(Cl)cc1-c1nc(SCC(=O)NC(C)C(C)C)n[nH]1 (stereo unspecified) the results were FID counter inactive, DAGLB inh inactive, HCV NS3 hel inh inactive, core dimer inh inactive, GRK2 inh inactive and GPR7 antagonist inactive.
Nc1nonc1-c1nc2ccccc2n1CC(=O)N/N=C\c1ccc(-c2ccc(Cl)cc2)o1 was read as FID counter inactive, DAGLB inh inactive, HCV NS3 hel inh inactive, core dimer inh 84, GRK2 inh inactive and GPR7 antagonist inactive.
For CCCn1c(SCC(=O)N(C)C2CCCCC2)n[nH]c1=O the results were DAGLB inh inactive.
`C[C@H](CO)N1C[C@H](C)[C@H](CN(C)C(=O)Nc2ccnc(N3CCOCC3)c2)OCc2cnnn2CCCC1=O` gave DAGLB inh inactive.
